Results taken from ChEMBL document CHEMBL1151801, “Synthesis of new indeno[1,2-e]pyrimido[4,5-b][1,4]diazepine-5,11-diones as potential antitumor agents” (2008).

What was measured:
Format in all cases: functional
HOP-92 = assay: Antitumor activity against human HOP92 cells after 48 hrs by SRB assay; conditions: HOP-92, 48 h
In short: (§1)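 NCI in vitro human tumor cell line screen. Cells were exposed continuously to compound for 48 h at five concentration levels (100, 10, 1.0, 0.1 and 0.01). Growth was estimated by sulforhodamine B protein staining. GI50 is the concentration giving a 50% reduction in net protein increase relative to control cells over the incubation.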

U-251 = assay: Antitumor activity against human U251 cells after 48 hrs by SRB assay; conditions: U-251, 48 h
In short: (§2)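 NCI in vitro human tumor cell line screen. Continuous 48 h drug exposure at five concentrations (100, 10, 1.0, 0.1 and 0.01 µM). Cell growth estimated by sulforhodamine B protein staining. GI50 defined as the concentration giving 50% reduction in net protein increase versus control cells over the incubation.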

HT-29 = assay: Antitumor activity against human HT-29 cells after 48 hrs by SRB assay; conditions: HT-29, 48 h; in short: as §1
ACHN = assay: Antitumor activity against human ACHN cells after 48 hrs by SRB assay; in short: as §1
HCT-15 = assay: Antitumor activity against human HCT15 cells after 48 hrs by SRB assay; conditions: HCT-15, 48 h; in short: as §1
SF-539 = assay: Antitumor activity against human SF539 cells after 48 hrs by SRB assay; conditions: SF-539, 48 h; in short: as §1
KM12 = assay: Antitumor activity against human KM12 cells after 48 hrs by SRB assay; conditions: KM12, 48 h; in short: as §1
OVCAR-8 = assay: Antitumor activity against human OVCAR8 cells after 48 hrs by SRB assay; conditions: OVCAR-8, 48 h; in short: as §1
UO-31 = assay: Antitumor activity against human UO31 cells after 48 hrs by SRB assay; conditions: UO-31, 48 h; in short: as §2
HCC 2998 = assay: Antitumor activity against human HCC2998 cells after 48 hrs by SRB assay; conditions: HCC 2998, 48 h; in short: as §1
MDA-MB-435 = assay: Antitumor activity against human MDA-MB-435 cells after 48 hrs by SRB assay; conditions: MDA-MB-435, 48 h; in short: as §1
BT-549 = assay: Antitumor activity against human BT549 cells after 48 hrs by SRB assay; conditions: BT-549, 48 h; in short: as §1
SNB-75 = assay: Antitumor activity against human SNB75 cells after 48 hrs by SRB assay; conditions: SNB-75, 48 h; in short: as §1
PC-3 = assay: Antitumor activity against human PC3 cells after 48 hrs by SRB assay; conditions: PC-3, 48 h; in short: as §1
HOP-62 = assay: Antitumor activity against human HOP62 cells after 48 hrs by SRB assay; conditions: HOP-62, 48 h; in short: as §1
OVCAR-4 = assay: Antitumor activity against human OVCAR4 cells after 48 hrs by SRB assay; conditions: OVCAR-4, 48 h; in short: as §1
NCI-H522 = assay: Antitumor activity against human NCI-H522 cells after 48 hrs by SRB assay; conditions: NCI-H522, 48 h; in short: as §1
NCI-H226 = assay: Antitumor activity against human NCI-H226 cells after 48 hrs by SRB assay; conditions: NCI-H226, 48 h; in short: as §1
HCT-116 = assay: Antitumor activity against human HCT116 cells after 48 hrs by SRB assay; conditions: HCT-116, 48 h; in short: as §1
786-0 = assay: Antitumor activity against human 786-0 cells after 48 hrs by SRB assay; conditions: 786-0, 48 h; in short: as §1
SR = assay: Antitumor activity against human SR cells after 48 hrs by SRB assay; in short: as §1
A498 = assay: Antitumor activity against human A498 cells after 48 hrs by SRB assay; conditions: A498, 48 h; in short: as §1
T47D = assay: Antitumor activity against human T47D cells after 48 hrs by SRB assay; in short: as §2
A549 = assay: Antitumor activity against human A549 cells after 48 hrs by SRB assay; conditions: A549, 48 h; in short: as §1
NCI-H460 = assay: Antitumor activity against human NCI-H460 cells after 48 hrs by SRB assay; conditions: NCI-H460, 48 h; in short: as §1
[1] = Antitumor activity against human […] cells after 48 hrs by SRB assay; in short: as §1
MOLT-4 = assay: Antitumor activity against human MOLT4 cells after 48 hrs by SRB assay; conditions: MOLT-4, 48 h; in short: as §1
SF-295 = assay: Antitumor activity against human SF295 cells after 48 hrs by SRB assay; conditions: SF-295, 48 h; in short: as §1
EKVX = assay: Antitumor activity against human EKVX cells after 48 hrs by SRB assay; in short: as §1
NCI-H322M = assay: Antitumor activity against human NCI-H322M cells after 48 hrs by SRB assay; in short: as §1
SK-OV-3 = assay: Antitumor activity against human SKOV3 cells after 48 hrs by SRB assay; conditions: SK-OV-3, 48 h; in short: as §1
K562 = assay: Antitumor activity against human K562 cells after 48 hrs by SRB assay; conditions: K562, 48 h; in short: as §1
MDA-MB-231 = assay: Antitumor activity against human MDA-MB-231 cells after 48 hrs by SRB assay; conditions: MDA-MB-231, 48 h; in short: as §1
COLO 205 = assay: Antitumor activity against human COLO205 cells after 48 hrs by SRB assay; conditions: COLO 205, 48 h; in short: as §1
SW-620 = assay: Antitumor activity against human SW620 cells after 48 hrs by SRB assay; conditions: SW-620, 48 h; in short: as §2
CCRF-CEM = assay: Antitumor activity against human CCRF-CEM cells after 48 hrs by SRB assay; in short: as §1
CAKI-1 = assay: Antitumor activity against human Caki1 cells after 48 hrs by SRB assay; conditions: CAKI-1, 48 h; in short: as §1
HL-60(TB) = assay: Antitumor activity against human HL-60(TB) cells after 48 hrs by SRB assay; conditions: HL-60, 48 h; in short: as §1
[2] = read-out: LC50 (the source's name)

CSc1nc2c(c(=O)[nH]1)NC1=C(C(=O)c3ccccc31)C(c1ccc(F)cc1)N2 (stereo unspecified)
GI50 (HOP-92): 9.52 µM | LC50 (HOP-92): > 100 µM | GI50 (U-251): 5.43 µM | CC50 (U-251; [2]): 48.6 µM | GI50 (HT-29): 3.36 µM | LC50 (HT-29): 35.1 µM | GI50 (ACHN): 11.6 µM | CC50 (ACHN; [2]): > 100 µM | GI50 (HCT-15): 4.57 µM | LC50 (concentration killing 50% of starting cells) (HCT-15): > 100 µM | GI50 (SF-539): 8.9 µM | LC50 (concentration killing 50% of cells) (SF-539): 92 µM | GI50 (KM12): 3.77 µM | CC50 (KM12; [2]): 39.5 µM | GI50 (OVCAR-8): 13.1 µM | LC50 (concentration causing 50% net cell kill) (OVCAR-8): 95.2 µM | GI50 (UO-31): 16.3 µM | CC50 (UO-31; [2]): > 100 µM | GI50 (HCC 2998): 12.2 µM | CC50 (HCC 2998; [2]): 76.1 µM | GI50 (MDA-MB-435): 1.65 µM | LC50 (MDA-MB-435): > 100 µM | GI50 (BT-549): 8.5 µM | CC50 (BT-549; [2]): > 100 µM | GI50 (SNB-75): 1.46 µM | LC50 (SNB-75): > 100 µM | GI50 (PC-3): 7.72 µM | CC50 (PC-3; [2]): > 100 µM | GI50 (HOP-62): 11.9 µM | CC50 (HOP-62; [2]): 95.6 µM | GI50 (OVCAR-4): 15.4 µM | CC50 (OVCAR-4; [2]): > 100 µM | GI50 (NCI-H522): 3.17 µM | CC50 (NCI-H522; [2]): > 100 µM | GI50 (NCI-H226): 15.3 µM | LC50 (NCI-H226): > 100 µM | GI50 (HCT-116): 7.23 µM | LC50 (50% lethal concentration) (HCT-116): 44.7 µM | GI50 (786-0): 12.4 µM | CC50 (786-0; [2]): 60.4 µM | GI50 (SR): 6.31 µM | LC50 (concentration killing 50% of cells) (SR): > 100 µM | GI50 (A498): 4.88 µM | LC50 (A498): 57.7 µM | GI50 (T47D): 14.2 µM | CC50 (T47D; [2]): > 100 µM | GI50 (A549): 12.6 µM | CC50 (A549; [2]): > 100 µM | GI50 (NCI-H460): 5.1 µM | CC50 (NCI-H460; [2]): > 100 µM | GI50 [1]: 4.2 µM | LC50 [1]: > 100 µM | GI50 (MOLT-4): 19.5 µM | LC50 (MOLT-4): > 100 µM | GI50 (SF-295): 3.67 µM | CC50 (SF-295; [2]): > 100 µM | GI50 (EKVX): 18.2 µM | CC50 (EKVX; [2]): > 100 µM | GI50 (NCI-H322M): 13.9 µM | CC50 (NCI-H322M; [2]): > 100 µM | GI50 (SK-OV-3): 14.1 µM | LC50 (concentration killing 50% of cells) (SK-OV-3): > 100 µM | GI50 (K562): 4.05 µM | LC50 (K562): > 100 µM | GI50 (MDA-MB-231): 12.6 µM | LC50 (lethal concentration, 50% net cell kill) (MDA-MB-231): > 100 µM | GI50 (COLO 205): 13 µM | CC50 (COLO 205; [2]): > 100 µM | GI50 (SW-620): 4.48 µM | LC50 (SW-620): > 100 µM | GI50 (CCRF-CEM): 8.16 µM | CC50 (CCRF-CEM; [2]): > 100 µM | GI50 (CAKI-1): 3.3 µM | LC50 (CAKI-1): > 100 µM | GI50 (HL-60(TB)): 6.54 µM | LC50 (HL-60(TB)): > 100 µM
